Measured values: ChEMBL document CHEMBL5214983, “New Dual P-Glycoprotein (P-gp) and Human Carbonic Anhydrase XII (hCA XII) Inhibitors as Multidrug Resistance (MDR) Reversers in Cancer Cells” (J Med Chem, 2022)

Tests used:
[1] = Stability in PBS measured by LC-MS/MS analysis; type: physicochemical; details: buffer
How it was run: (§1)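 Analyte at 1 μM in PBS or in pooled human plasma, incubated at 37 °C for 0, 30, 60 and 120 min, in triplicate. Internal standard verapamil added, mixture centrifuged, supernatant dried and redissolved. Analyte quantified by LC-MS/MS. Half-life taken from the slope of ln(concentration) versus time. Ketoprofen ethyl ester served as plasma activity reference.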

[2] = Stability in human plasma assessed as half-life measured by LC-MS/MS analysis; type: ADME, cell-free; how it was run: as §1
[3] = target: T1, ATP-dependent translocase ABCB1 (Homo sapiens, UniProt P08183); test: Inhibition of P-gp in doxorubicin-resistant human HT-29 cells overexpressing P-gp assessed as increase in doxorubicin retention 1 uM in presence of 5 uM doxorubicin measured after 24 hrs by spectrophotometric method; type: cell-based; details: ht-29, 24 h
How it was run: (§2)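 Resistant cells (wild-type, P-gp KO or hCA XII KO; KO lines selected with 1 μg/mL puromycin) exposed to 5 μM doxorubicin alone or with test compound at 1 or 3 μM. Cells washed, trypsinized and extracted in ethanol/0.3 N HCl. Doxorubicin fluorescence read at ex 475/em 553 nm and converted to nmol/mg cell protein with a calibration curve. Mean ± SD, n = 3.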

[4] = target: T1, ATP-dependent translocase ABCB1; test: Inhibition of P-gp in doxorubicin-resistant human A549 cells overexpressing P-gp assessed as increase in doxorubicin retention 1 uM in presence of 5 uM doxorubicin measured after 24 hrs by spectrophotometric method; type: cell-based; details: a549, 24 h; how it was run: as §2
[5] = target: T1, ATP-dependent translocase ABCB1; test: Inhibition of P-gp in doxorubicin-resistant human HT-29 cells overexpressing P-gp assessed as increase in doxorubicin retention 3 uM in presence of 5 uM doxorubicin measured after 24 hrs by spectrophotometric method; type: cell-based; details: ht-29, 24 h; how it was run: as §2
[6] = target: T1, ATP-dependent translocase ABCB1; test: Inhibition of P-gp in doxorubicin-resistant human A549 cells overexpressing P-gp assessed as increase in doxorubicin retention 3 uM in presence of 5 uM doxorubicin measured after 24 hrs by spectrophotometric method; type: cell-based; details: a549, 24 h; how it was run: as §2
[7] = target: T1, ATP-dependent translocase ABCB1; test: Inhibition of P-gp in human HT-29 cells overexpressing P-gp assessed as Vmax at 1 uM in presence of 0 to 100 uM doxorubicin […]; type: cell-based; details: ht-29, 1 µM
How it was run: (§3)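 Cells incubated 20 min with 0–100 μM doxorubicin, alone or with compound at 1 or 3 μM. A parallel set was left a further 10 min at 37 °C, then intracellular drug measured. Doxorubicin extruded (nmol/min/mg protein) plotted against initial concentration and fitted to Michaelis–Menten to give Vmax and Km. Mean ± SD.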

[8] = target: T1, ATP-dependent translocase ABCB1; test: Inhibition of P-gp in human HT-29 cells overexpressing P-gp assessed as Vmax at 3 uM in presence of 0 to 100 uM doxorubicin […]; type: cell-based; details: ht-29, 3 µM; how it was run: as §3
[9] = target: T1, ATP-dependent translocase ABCB1; test: Inhibition of P-gp in doxorubicin-resistant human HT-29 cells overexpressing P-gp assessed as Vmax at 1 uM in presence of 0 to 100 uM doxorubicin […]; type: cell-based; details: ht-29, 1 µM; how it was run: as §3
[10] = target: T1, ATP-dependent translocase ABCB1; test: Inhibition of P-gp in doxorubicin-resistant human HT-29 cells overexpressing P-gp assessed as Vmax at 3 uM in presence of 0 to 100 uM doxorubicin […]; type: cell-based; details: ht-29, 3 µM; how it was run: as §3
[11] = target: T1, ATP-dependent translocase ABCB1; test: Inhibition of P-gp in doxorubicin-resistant carbonic anhydrase knockout human HT-29 cells overexpressing P-gp assessed as Vmax at 1 uM in presence of 0 to 100 uM doxorubicin […]; type: cell-based; details: ht-29, 1 µM; how it was run: as §3
[12] = target: T1, ATP-dependent translocase ABCB1; test: Inhibition of P-gp in doxorubicin-resistant carbonic anhydrase knockout human HT-29 cells overexpressing P-gp assessed as Vmax at 3 uM in presence of 0 to 100 uM doxorubicin […]; type: cell-based; details: ht-29, 3 µM; how it was run: as §3
[13] = target: T1, ATP-dependent translocase ABCB1; test: Inhibition of P-gp in human A549 cells overexpressing P-gp assessed as Vmax at 1 uM in presence of 0 to 100 uM doxorubicin […]; type: cell-based; details: a549, 1 µM; how it was run: as §3
[14] = target: T1, ATP-dependent translocase ABCB1; test: Inhibition of P-gp in human A549 cells overexpressing P-gp assessed as Vmax at 3 uM in presence of 0 to 100 uM doxorubicin […]; type: cell-based; details: a549, 3 µM; how it was run: as §3
[15] = target: T1, ATP-dependent translocase ABCB1; test: Inhibition of P-gp in doxorubicin-resistant human A549 cells overexpressing P-gp assessed as Vmax at 1 uM in presence of 0 to 100 uM doxorubicin […]; type: cell-based; details: a549, 1 µM; how it was run: as §3
[16] = target: T1, ATP-dependent translocase ABCB1; test: Inhibition of P-gp in doxorubicin-resistant human A549 cells overexpressing P-gp assessed as Vmax at 3 uM in presence of 0 to 100 uM doxorubicin […]; type: cell-based; details: a549, 3 µM; how it was run: as §3
[17] = target: T1, ATP-dependent translocase ABCB1; test: Inhibition of P-gp in doxorubicin-resistant carbonic anhydrase knockout human A549 cells overexpressing P-gp assessed as Vmax at 1 uM in presence of 0 to 100 uM doxorubicin […]; type: cell-based; details: a549, 1 µM; how it was run: as §3
[18] = target: T1, ATP-dependent translocase ABCB1; test: Inhibition of P-gp in doxorubicin-resistant carbonic anhydrase knockout human A549 cells overexpressing P-gp assessed as Vmax at 3 uM in presence of 0 to 100 uM doxorubicin […]; type: cell-based; details: a549, 3 µM; how it was run: as §3

T1 sequence (P08183 whole entry): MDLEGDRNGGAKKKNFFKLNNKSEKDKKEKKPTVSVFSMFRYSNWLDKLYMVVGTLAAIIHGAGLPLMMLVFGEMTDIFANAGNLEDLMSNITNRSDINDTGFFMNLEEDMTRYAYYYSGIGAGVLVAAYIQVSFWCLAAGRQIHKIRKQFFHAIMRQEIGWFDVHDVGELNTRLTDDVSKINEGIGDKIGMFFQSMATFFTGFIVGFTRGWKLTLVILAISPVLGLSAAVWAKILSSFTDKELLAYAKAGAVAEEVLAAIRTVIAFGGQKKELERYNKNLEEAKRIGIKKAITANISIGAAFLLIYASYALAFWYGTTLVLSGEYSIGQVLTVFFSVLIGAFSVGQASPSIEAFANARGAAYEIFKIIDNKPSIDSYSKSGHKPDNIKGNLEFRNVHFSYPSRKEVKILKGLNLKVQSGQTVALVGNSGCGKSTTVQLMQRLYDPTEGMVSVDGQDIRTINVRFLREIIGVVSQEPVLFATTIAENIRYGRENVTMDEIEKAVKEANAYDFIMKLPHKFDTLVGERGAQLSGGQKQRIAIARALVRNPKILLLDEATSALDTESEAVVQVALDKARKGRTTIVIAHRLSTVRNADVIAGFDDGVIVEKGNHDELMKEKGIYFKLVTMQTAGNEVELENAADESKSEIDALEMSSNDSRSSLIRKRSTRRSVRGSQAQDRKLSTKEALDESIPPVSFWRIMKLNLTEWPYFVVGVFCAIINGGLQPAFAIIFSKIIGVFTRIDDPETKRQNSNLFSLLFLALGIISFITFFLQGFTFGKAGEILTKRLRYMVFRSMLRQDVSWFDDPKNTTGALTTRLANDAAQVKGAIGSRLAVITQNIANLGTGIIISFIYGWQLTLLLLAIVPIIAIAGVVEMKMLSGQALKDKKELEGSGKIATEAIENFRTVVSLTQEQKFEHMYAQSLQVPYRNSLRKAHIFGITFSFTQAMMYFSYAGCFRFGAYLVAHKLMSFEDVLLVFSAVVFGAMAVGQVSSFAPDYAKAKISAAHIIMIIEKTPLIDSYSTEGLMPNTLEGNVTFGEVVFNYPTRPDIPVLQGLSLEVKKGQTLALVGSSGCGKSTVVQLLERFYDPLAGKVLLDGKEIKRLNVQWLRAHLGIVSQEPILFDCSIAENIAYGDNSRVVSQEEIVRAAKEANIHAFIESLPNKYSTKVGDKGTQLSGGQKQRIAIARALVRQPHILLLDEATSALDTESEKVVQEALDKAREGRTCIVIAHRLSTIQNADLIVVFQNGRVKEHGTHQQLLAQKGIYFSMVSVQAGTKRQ

## COc1cc(/C=C/C(=O)OCCCCCCCN(CCCOC(=O)/C=C/c2cc(OC)c(OC)c(OC)c2)CCCOc2ccc3ccc(=O)oc3c2)cc(OC)c1OC
[1]
  Stability: Stable
[2]
  Stability: Stable

## COc1cc(C(=O)OCCCCCCCN(CCCOC(=O)c2c3ccccc3cc3ccccc23)CCCOc2ccc3ccc(=O)oc3c2)cc(OC)c1OC
[1]
  Stability: Stable
[2]
  Stability: Stable

## COc1cc(/C=C/C(=O)OCCCN(CCCCCCOC(=O)c2cc(OC)c(OC)c(OC)c2)CCCOc2ccc3ccc(=O)oc3c2)cc(OC)c1OC
[1]
  Stability: Stable
[2]
  Stability: Stable

## O=C(OCCCCCN(CCCOC(=O)c1c2ccccc2cc2ccccc12)CCCOc1ccc2ccc(=O)oc2c1)c1c2ccccc2cc2ccccc12
[1]
  Stability: Stable
[2]
  Stability: Stable

## COc1cc(/C=C/C(=O)OCCCCCN(CCCOC(=O)c2c3ccccc3cc3ccccc23)CCCOc2ccc3ccc(=O)oc3c2)cc(OC)c1OC
[1]
  Stability: Stable
[2]
  Stability: Stable

## COc1cc(/C=C/C(=O)OCCCCCCN(CCCOC(=O)/C=C/c2cc(OC)c(OC)c(OC)c2)CCCOc2ccc3ccc(=O)oc3c2)cc(OC)c1OC
[1]
  Stability: Stable
[2]
  Stability: Stable

## COc1cc(/C=C/C(=O)OCCCN(CCCCCCCOC(=O)c2cc(OC)c(OC)c(OC)c2)CCCOc2ccc3ccc(=O)oc3c2)cc(OC)c1OC
[1]
  Stability: Stable
[2]
  Stability: Stable

## COc1cc(/C=C/C(=O)OCCCN(CCCCCCOC(=O)c2c3ccccc3cc3ccccc23)CCCOc2ccc3ccc(=O)oc3c2)cc(OC)c1OC
[1]
  Stability: Stable
[2]
  Stability: Stable

## COc1cc(C(=O)OCCCCCN(CCCOC(=O)c2c3ccccc3cc3ccccc23)CCCOc2ccc3ccc(=O)oc3c2)cc(OC)c1OC
[1]
  Stability: Stable
[2]
  Stability: Stable

## COc1cc(C(=O)OCCCCCCCN(CCCOC(=O)c2cc(OC)c(OC)c(OC)c2)CCCOc2ccc3ccc(=O)oc3c2)cc(OC)c1OC
[1]
  Stability: Stable
[2]
  Stability: Stable

## COc1cc(/C=C/C(=O)OCCCCCN(CCCOC(=O)/C=C/c2cc(OC)c(OC)c(OC)c2)CCCOc2ccc3ccc(=O)oc3c2)cc(OC)c1OC
[1]
  Stability: Stable
[2]
  Stability: Stable

## COc1cc(/C=C/C(=O)OCCCCCN(CCCOC(=O)c2cc(OC)c(OC)c(OC)c2)CCCOc2ccc3ccc(=O)oc3c2)cc(OC)c1OC
[1]
  Stability: Stable
[2]
  Stability: Stable

## COc1cc(C(=O)OCCCCCN(CCCOC(=O)c2cc(OC)c(OC)c(OC)c2)CCCOc2ccc3ccc(=O)oc3c2)cc(OC)c1OC
[1]
  Stability: Stable
[2]
  Stability: Stable
[3]
  inhibition (INH): Active
[4]
  inhibition (INH): Active
[5]
  inhibition (INH): Active
[6]
  inhibition (INH): Active
[7]
  Vmax: 3.29 µmol/min
[8]
  Vmax: 3.12 µmol/min
[9]
  Vmax: 5.3 µmol/min
[10]
  Vmax: 3.21 µmol/min
[11]
  Vmax: 4.3 µmol/min
[12]
  Vmax: 3.22 µmol/min
[13]
  Vmax: 2.36 µmol/min
[14]
  Vmax: 2.35 µmol/min
[15]
  Vmax: 5.1 µmol/min
[16]
  Vmax: 3.98 µmol/min
[17]
  Vmax: 3.75 µmol/min
[18]
  Vmax: 2.74 µmol/min

## COc1cc(C(=O)OCCCCCCN(CCCOC(=O)c2cc(OC)c(OC)c(OC)c2)CCCOc2ccc3ccc(=O)oc3c2)cc(OC)c1OC
[1]
  Stability: Stable
[2]
  Stability: Stable
[3]
  inhibition (INH): Active
[4]
  inhibition (INH): Active
[5]
  inhibition (INH): Active
[6]
  inhibition (INH): Active
[7]
  Vmax: 3.21 µmol/min
[8]
  Vmax: 3.28 µmol/min
[9]
  Vmax: 4.73 µmol/min
[10]
  Vmax: 3.8 µmol/min
[11]
  Vmax: 4.27 µmol/min
[12]
  Vmax: 3.45 µmol/min
[13]
  Vmax: 2.43 µmol/min
[14]
  Vmax: 2.41 µmol/min
[15]
  Vmax: 5.27 µmol/min
[16]
  Vmax: 4.14 µmol/min
[17]
  Vmax: 3.6 µmol/min
[18]
  Vmax: 2.92 µmol/min

## COc1cc(/C=C/C(=O)OCCCCCCCN(CCCOC(=O)c2c3ccccc3cc3ccccc23)CCCOc2ccc3ccc(=O)oc3c2)cc(OC)c1OC
[1]
  Stability: Stable
[2]
  Stability: Stable

## COc1cc(/C=C/C(=O)OCCCN(CCCCCOC(=O)c2cc(OC)c(OC)c(OC)c2)CCCOc2ccc3ccc(=O)oc3c2)cc(OC)c1OC
[1]
  Stability: Stable
[2]
  Stability: Stable

## O=C(OCCCCCCCN(CCCOC(=O)c1c2ccccc2cc2ccccc12)CCCOc1ccc2ccc(=O)oc2c1)c1c2ccccc2cc2ccccc12
[1]
  Stability: Stable
[2]
  Stability: Stable

## COc1cc(C(=O)OCCCN(CCCCCCOC(=O)c2c3ccccc3cc3ccccc23)CCCOc2ccc3ccc(=O)oc3c2)cc(OC)c1OC
[1]
  Stability: Stable
[2]
  Stability: Stable

## COc1cc(/C=C/C(=O)OCCCCCCCN(CCCOC(=O)c2cc(OC)c(OC)c(OC)c2)CCCOc2ccc3ccc(=O)oc3c2)cc(OC)c1OC
[1]
  Stability: Stable
[2]
  Stability: Stable

## O=C(OCCCCCCN(CCCOC(=O)c1c2ccccc2cc2ccccc12)CCCOc1ccc2ccc(=O)oc2c1)c1c2ccccc2cc2ccccc12
[1]
  Stability: Stable
[2]
  Stability: Stable

## COc1cc(/C=C/C(=O)OCCCCCCN(CCCOC(=O)c2c3ccccc3cc3ccccc23)CCCOc2ccc3ccc(=O)oc3c2)cc(OC)c1OC
[1]
  Stability: Stable
[2]
  Stability: Stable

## COc1cc(/C=C/C(=O)OCCCN(CCCCCOC(=O)c2c3ccccc3cc3ccccc23)CCCOc2ccc3ccc(=O)oc3c2)cc(OC)c1OC
[1]
  Stability: Stable
[2]
  Stability: Stable

## COc1cc(C(=O)OCCCN(CCCCCCCOC(=O)c2c3ccccc3cc3ccccc23)CCCOc2ccc3ccc(=O)oc3c2)cc(OC)c1OC
[1]
  Stability: Stable
[2]
  Stability: Stable

## COc1cc(/C=C/C(=O)OCCCCCCN(CCCOC(=O)c2cc(OC)c(OC)c(OC)c2)CCCOc2ccc3ccc(=O)oc3c2)cc(OC)c1OC
[1]
  Stability: Stable
[2]
  Stability: Stable

## COc1cc(C(=O)OCCCN(CCCCCOC(=O)c2c3ccccc3cc3ccccc23)CCCOc2ccc3ccc(=O)oc3c2)cc(OC)c1OC
[1]
  Stability: Stable
[2]
  Stability: Stable

## COc1cc(C(=O)OCCCCCCN(CCCOC(=O)c2c3ccccc3cc3ccccc23)CCCOc2ccc3ccc(=O)oc3c2)cc(OC)c1OC
[1]
  Stability: Stable
[2]
  Stability: Stable

## COc1cc(/C=C/C(=O)OCCCN(CCCCCCCOC(=O)c2c3ccccc3cc3ccccc23)CCCOc2ccc3ccc(=O)oc3c2)cc(OC)c1OC
[1]
  Stability: Stable
[2]
  Stability: Stable
